Reference: ChEMBL document CHEMBL1155527 (J Med Chem, 2010)
In brackets after ≈: the same amount, converted by molar mass.

How the values were obtained:
[1] = target: T1, 5-hydroxytryptamine receptor 3A (Homo sapiens, UniProt P46098); assay: Antagonist activity at human 5HT3A receptor expressed in HEK293 cells by FLIPR assay
T1 sequence (P46098 whole entry): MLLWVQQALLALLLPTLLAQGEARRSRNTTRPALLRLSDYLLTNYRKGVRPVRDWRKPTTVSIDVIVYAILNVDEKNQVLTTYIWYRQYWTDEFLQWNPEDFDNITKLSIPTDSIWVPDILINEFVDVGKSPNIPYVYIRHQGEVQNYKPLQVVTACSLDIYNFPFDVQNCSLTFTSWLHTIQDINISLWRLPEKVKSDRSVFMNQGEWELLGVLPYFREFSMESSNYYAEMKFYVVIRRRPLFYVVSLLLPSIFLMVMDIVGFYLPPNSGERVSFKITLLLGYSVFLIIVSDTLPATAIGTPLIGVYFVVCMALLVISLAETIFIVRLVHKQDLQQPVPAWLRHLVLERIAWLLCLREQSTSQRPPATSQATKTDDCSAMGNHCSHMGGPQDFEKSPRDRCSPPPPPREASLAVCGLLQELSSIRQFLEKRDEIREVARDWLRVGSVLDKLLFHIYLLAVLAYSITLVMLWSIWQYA

[2] = target: CYP2D6 (Homo sapiens, UniProt P10635); assay: Inhibition of CYP2D6 at 3 uM by Gentest method; assay type: ADME
Sequence of CYP2D6 (P10635 whole entry): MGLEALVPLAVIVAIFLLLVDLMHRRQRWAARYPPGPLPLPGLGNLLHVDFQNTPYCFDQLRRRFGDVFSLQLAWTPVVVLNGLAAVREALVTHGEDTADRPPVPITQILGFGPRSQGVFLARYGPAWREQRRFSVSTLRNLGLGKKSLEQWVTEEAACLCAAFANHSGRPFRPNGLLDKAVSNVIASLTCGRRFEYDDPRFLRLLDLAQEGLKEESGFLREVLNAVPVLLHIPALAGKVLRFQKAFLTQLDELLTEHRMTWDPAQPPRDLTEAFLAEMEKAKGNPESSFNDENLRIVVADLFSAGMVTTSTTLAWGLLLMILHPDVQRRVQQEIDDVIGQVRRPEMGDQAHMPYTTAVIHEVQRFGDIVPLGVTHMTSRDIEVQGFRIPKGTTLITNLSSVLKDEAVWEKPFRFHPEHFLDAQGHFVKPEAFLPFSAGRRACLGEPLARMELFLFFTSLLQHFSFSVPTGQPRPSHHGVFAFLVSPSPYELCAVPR

[3] = Solubility in ammonium acetate buffer at pH 7.4 by pseudothermodynamic equilibrium assay; assay type: physicochemical
[4] = system: CYP3A4; assay: Metabolic stability assessed as compound remaining after 1 hr in presence of human CYP3A4; assay type: ADME; conditions: read-out: Stability
[5] = target: Neuronal acetylcholine receptor subunit alpha-7 (Rattus norvegicus, UniProt Q05941); assay: Agonist activity at rat alpha7 nAChR expressed in rat GH4C1 cells assessed as calcium flux by FLIPR; assay type: functional, cell-based, GH4-C1
Sequence of Neuronal acetylcholine receptor subunit alpha-7 (Q05941 whole entry): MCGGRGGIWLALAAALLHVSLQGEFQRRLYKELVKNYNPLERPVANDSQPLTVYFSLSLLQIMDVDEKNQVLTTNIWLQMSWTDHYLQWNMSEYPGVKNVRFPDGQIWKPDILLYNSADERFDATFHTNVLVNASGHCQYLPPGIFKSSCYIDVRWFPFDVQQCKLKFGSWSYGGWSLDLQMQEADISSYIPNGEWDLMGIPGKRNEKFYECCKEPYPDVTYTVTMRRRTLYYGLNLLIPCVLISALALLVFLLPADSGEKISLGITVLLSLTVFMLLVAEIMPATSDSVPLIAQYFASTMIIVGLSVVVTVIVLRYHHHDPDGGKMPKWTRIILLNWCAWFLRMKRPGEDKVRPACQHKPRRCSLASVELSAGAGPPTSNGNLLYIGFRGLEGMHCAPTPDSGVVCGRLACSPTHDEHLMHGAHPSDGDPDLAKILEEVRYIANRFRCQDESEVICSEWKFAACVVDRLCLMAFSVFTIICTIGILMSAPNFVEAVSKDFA
Procedure, shortened: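 Cells were loaded 40 min at 37 °C with 4 μM Fluo-4-AM in HBSS-HEPES pH 7.4 with probenecid. FLIPR Ca2+ flux was read for ~10 min after compound addition. MAX-MIN was normalized to positive control and fitted to a variable-slope sigmoid. Triplicate points from a single experiment.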

[6] = Selectivity ratio of EC50 for human alpha3 nAChR to EC50 for rat alpha7 nAChR
[7] = Selectivity ratio of EC50 for human alpha1 nAChR to EC50 for rat alpha7 nAChR
[8] = target: CYP2C9 (Homo sapiens, UniProt P11712); assay: Inhibition of CYP2C9 at 3 uM by Gentest method; assay type: ADME
Sequence of CYP2C9 (P11712 whole entry): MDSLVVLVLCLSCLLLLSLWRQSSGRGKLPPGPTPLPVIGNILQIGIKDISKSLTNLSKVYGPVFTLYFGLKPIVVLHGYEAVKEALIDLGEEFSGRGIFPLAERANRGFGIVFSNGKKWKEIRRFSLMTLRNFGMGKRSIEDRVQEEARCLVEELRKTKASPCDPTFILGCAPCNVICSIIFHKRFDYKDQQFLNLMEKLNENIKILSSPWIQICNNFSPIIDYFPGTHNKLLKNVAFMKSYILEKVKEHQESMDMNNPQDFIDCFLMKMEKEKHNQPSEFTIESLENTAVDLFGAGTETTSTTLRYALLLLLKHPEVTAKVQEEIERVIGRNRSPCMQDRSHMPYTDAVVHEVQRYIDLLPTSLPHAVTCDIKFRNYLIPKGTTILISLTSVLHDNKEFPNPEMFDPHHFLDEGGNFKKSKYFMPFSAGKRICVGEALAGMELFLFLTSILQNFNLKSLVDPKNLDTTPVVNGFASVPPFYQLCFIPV

[9] = target: CYP3A4 (Homo sapiens, UniProt P08684); assay: Inhibition of CYP3A4 at 3 uM by Gentest method; assay type: ADME
Sequence of CYP3A4 (Homo sapiens, UniProt P08684) (P08684 whole entry): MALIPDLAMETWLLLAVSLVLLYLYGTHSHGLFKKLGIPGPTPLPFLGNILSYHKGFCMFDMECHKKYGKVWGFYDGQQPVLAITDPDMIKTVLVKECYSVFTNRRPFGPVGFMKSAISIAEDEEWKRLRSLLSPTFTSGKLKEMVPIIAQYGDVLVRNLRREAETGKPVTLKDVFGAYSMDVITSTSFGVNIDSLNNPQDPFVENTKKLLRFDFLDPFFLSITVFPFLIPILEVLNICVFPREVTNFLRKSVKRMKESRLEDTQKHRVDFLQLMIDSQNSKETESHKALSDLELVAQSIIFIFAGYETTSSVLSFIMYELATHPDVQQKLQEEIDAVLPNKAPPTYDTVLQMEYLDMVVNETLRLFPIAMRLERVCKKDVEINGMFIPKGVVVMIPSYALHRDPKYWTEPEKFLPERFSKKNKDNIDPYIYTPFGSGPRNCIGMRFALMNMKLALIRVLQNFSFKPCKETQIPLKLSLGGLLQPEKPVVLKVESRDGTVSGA

[10] = target: T2, Alpha-2B adrenergic receptor (Homo sapiens, UniProt P18089); assay: Binding affinity to adrenergic alpha2B receptor
T2 sequence (P18089 whole entry): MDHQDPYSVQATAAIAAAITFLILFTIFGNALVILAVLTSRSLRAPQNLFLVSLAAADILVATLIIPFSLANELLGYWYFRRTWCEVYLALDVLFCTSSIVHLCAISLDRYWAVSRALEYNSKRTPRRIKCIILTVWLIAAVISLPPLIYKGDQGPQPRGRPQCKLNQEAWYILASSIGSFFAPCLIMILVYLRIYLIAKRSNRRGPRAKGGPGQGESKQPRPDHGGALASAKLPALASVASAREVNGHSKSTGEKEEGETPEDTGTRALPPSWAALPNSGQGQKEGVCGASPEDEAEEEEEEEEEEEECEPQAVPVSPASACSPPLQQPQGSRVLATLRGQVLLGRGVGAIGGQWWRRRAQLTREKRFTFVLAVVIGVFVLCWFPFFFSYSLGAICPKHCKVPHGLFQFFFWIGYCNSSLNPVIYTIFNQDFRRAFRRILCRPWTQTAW
Procedure, shortened: (§1)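 Screened at 10 μM in a panel of about 70 receptor binding sites (Novascreen).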

[11] = Oral bioavailability in Han Wistar rat assessed as ratio of AUC (0 to infinity) at 10 mg/kg, po normalized to 2 mg/kg, iv; assay type: ADME, organism-based; conditions: in vivo
[12] = system: Rattus norvegicus; assay: Cmax in Long Evans rat at 3 mg/kg, po; assay type: ADME, organism-based; set-up: dose 3 mg/kg, route oral; conditions: in vivo
Procedure, shortened: (§2)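 Male Long Evans rats (6-8 weeks, 250-550 g) given a single 3 mg/kg oral dose as a solution in 2% Tween, 0.5% methocell in water. Plasma sampled over 6 h. Levels measured by LC-MS/MS after acetonitrile protein precipitation with internal standard; detection limit 1 ng/mL.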

[13] = Intrinsic clearance in rat liver microsomes by LC-MS/MS analysis; assay type: ADME, Microsome
Procedure, shortened: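 Rat liver microsomes (0.633 mg/mL protein in 0.1 M potassium phosphate pH 7.4 with EDTA) were incubated with test compound and NADPH regenerating agent for 15 min at 37 °C, against a time-0 control, in duplicate. Reactions were quenched with cold acetonitrile, centrifuged, and supernatants analyzed by LC-MS.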

[14] = target: 5-hydroxytryptamine receptor 4 (Homo sapiens, UniProt Q13639); assay: Binding affinity to 5HT4 receptor
Sequence of 5-hydroxytryptamine receptor 4 (Q13639 whole entry): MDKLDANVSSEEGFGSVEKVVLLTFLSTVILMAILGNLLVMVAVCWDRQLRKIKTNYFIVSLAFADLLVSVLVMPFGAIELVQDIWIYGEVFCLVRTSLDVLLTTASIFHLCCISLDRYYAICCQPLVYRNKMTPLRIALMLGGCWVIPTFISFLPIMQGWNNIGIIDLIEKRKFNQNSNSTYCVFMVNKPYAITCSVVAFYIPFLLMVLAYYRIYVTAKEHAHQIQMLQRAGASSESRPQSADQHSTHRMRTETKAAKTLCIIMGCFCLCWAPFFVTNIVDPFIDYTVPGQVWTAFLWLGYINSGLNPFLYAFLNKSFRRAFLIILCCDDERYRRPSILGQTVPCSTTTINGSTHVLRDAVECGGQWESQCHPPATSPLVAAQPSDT
Procedure, shortened: as §1

[15] = system: Rattus norvegicus; assay: Inhibition of MK-801-induced cognitive function in po dosed Long Evans rat administered 60 mins prior to MK801 challenge measured after 1 hr by novel object recognition test; assay type: functional; conditions: read-out: MED
Procedure, shortened: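 NOR in rats: vehicle or test compound (0.3-30 mg/kg po) 60 min before the sample trial, and MK-801 (0.03 mg/kg ip) 30 min before. Sample trial was 5 min with two identical objects. Choice trial, 1 h later, was 5 min with one familiar and one novel object. N = 10 per group.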

[16] = Ratio of drug level from brain to plasma in Han Wistar rat at 2 mg/kg, po; assay type: ADME, organism-based; set-up: dose 2 mg/kg, route oral; conditions: read-out: BPR
Procedure, shortened: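 Male Han Wistar rats received a single 2 mg/kg po dose. Ratio calculated from brain and plasma AUC0-inf.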

[17] = Tmax in Long Evans rat at 3 mg/kg, po; assay type: ADME, organism-based; set-up: dose 3 mg/kg, route oral; conditions: in vivo
Procedure, shortened: as §2

[18] = Half life in Han Wistar rat at 10 mg/kg, po and 2 mg/kg, iv; assay type: ADME, organism-based; conditions: in vivo
[19] = target: T3, Alpha-2A adrenergic receptor (Homo sapiens, UniProt P08913); assay: Binding affinity to adrenergic alpha2A receptor
T3 sequence (P08913 whole entry): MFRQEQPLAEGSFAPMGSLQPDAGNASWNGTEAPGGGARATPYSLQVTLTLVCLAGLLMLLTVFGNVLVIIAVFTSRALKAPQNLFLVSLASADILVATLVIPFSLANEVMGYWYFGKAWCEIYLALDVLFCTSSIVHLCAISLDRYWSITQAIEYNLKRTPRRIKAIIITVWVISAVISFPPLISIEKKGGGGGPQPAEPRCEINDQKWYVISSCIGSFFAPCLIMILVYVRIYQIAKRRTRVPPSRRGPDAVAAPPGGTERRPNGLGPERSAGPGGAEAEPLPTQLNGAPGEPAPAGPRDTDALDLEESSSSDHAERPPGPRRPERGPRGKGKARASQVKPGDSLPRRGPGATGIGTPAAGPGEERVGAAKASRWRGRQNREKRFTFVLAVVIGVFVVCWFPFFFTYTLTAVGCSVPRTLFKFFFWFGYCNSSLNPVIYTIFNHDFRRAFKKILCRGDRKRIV
Procedure, shortened: as §1

[20] = system: Rattus norvegicus; assay: Inhibition of MK-801-induced perceptual processing in po dosed Long Evans rat administered 60 mins prior to MK801 challenge measured after 1 hr by prepulse inhibition test; assay type: functional; conditions: read-out: MED
Procedure, shortened: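 Rat prepulse inhibition: test compound (1-30 mg/kg) given po 60 min and MK-801 (0.085 mg/kg) sc 10 min before testing. After 5 min at 64 dB background, 61 trials were run: 120 dB pulse alone or with a 69/74/79 dB prepulse 100 ms earlier. PPI = 100 - (prepulse/pulse startle × 100). Chronic arm: 3 mg/kg po daily for 14 days.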

[21] = AUC (0 to infinity) in brain of Han Wistar rat at 2 mg/kg, po; assay type: ADME, organism-based; set-up: time infinity, dose 2 mg/kg, route oral
[22] = AUC (0 to infinity) in plasma of Han Wistar rat at 2 mg/kg, po; assay type: ADME, organism-based; set-up: time infinity, dose 2 mg/kg, route oral
[23] = target: Neuronal acetylcholine receptor; alpha4/beta2 (Homo sapiens, UniProt P17787+P43681); assay: Agonist activity at alpha4beta2 nAChR; assay type: functional
Sequence of Neuronal acetylcholine receptor; alpha4/beta2 (P17787 whole entry): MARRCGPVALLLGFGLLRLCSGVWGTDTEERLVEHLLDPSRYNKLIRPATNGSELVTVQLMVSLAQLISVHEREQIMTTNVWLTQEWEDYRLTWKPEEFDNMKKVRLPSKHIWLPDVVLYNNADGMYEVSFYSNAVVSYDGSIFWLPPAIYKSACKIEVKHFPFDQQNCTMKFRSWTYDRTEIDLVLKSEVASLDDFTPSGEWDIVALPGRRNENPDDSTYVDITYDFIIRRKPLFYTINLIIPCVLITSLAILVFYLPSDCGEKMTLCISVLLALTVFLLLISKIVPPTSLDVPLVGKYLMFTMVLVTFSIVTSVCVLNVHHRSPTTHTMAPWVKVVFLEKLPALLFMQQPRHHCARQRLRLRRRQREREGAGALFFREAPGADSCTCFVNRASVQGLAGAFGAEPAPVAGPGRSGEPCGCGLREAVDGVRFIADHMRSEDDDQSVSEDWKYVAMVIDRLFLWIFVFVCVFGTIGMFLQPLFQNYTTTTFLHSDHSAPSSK
Sequence of Neuronal acetylcholine receptor; alpha4/beta2 (P43681 whole entry): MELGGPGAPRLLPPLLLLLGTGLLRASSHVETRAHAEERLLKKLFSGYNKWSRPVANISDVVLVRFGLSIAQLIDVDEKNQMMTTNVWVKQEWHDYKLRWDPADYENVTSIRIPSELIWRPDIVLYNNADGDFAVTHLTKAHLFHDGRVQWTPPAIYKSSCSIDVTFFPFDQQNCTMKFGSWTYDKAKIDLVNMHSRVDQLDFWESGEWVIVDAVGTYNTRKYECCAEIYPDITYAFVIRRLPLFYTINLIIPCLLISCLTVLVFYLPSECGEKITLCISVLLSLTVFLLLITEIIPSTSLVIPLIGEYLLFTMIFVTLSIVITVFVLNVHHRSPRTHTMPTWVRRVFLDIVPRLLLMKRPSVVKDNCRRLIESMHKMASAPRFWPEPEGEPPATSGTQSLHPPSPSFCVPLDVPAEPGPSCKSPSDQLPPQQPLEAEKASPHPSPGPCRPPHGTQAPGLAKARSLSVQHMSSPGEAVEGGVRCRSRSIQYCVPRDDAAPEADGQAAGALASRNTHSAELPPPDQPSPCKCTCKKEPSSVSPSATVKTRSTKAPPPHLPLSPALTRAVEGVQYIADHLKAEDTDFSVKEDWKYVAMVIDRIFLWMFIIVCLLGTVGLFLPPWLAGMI

[24] = AUC (last) in Long Evans rat at 3 mg/kg, po; assay type: ADME, organism-based; set-up: time 0 - last, dose 3 mg/kg, route oral; conditions: plasma
Procedure, shortened: as §2

Compound | IC50 [1] | inhibition at 3 µM [2] | solubility thermodynamic [3] | remaining at 1 h [4] | EC50 [5] | Ratio EC50 [6] | Ratio EC50 [7] | inhibition at 3 µM [8] | inhibition at 3 µM [9] | also measured
O=C(NCCCCN1CCCCC1)Nc1ccc(-c2ccccn2)cc1 | > 30000 nM | 15% | 153 µM (≈ 53.9 µg/mL) | 97% | 130 nM | 5 | > 30 | 0% | -2% | 
O=C(NCCCCN1CCCCC1)Nc1ccc(-c2ccccc2)cc1 | 7900 nM |  | 108 µM (≈ 38 µg/mL) | 100% | 260 nM | 2.8 | > 30 | 2% |  | 
O=C(NCCCCN1CCCCC1)Nc1ccc(-c2ccc(F)cc2)nc1 | > 30000 nM | 19% | 121 µM (≈ 44.8 µg/mL) | 75% |  |  |  | -17% | 0% | IC50 [10]: 35000 nM; bioavailability [11]: 100%; Cmax [12]: 40 ng/mL; microsomal CLint [13]: < 5 µL/min/mg; Ki [14]: 6000 nM; minimal effective dose [15]: 3 mg/kg; Kp [16]: 0.3; Tmax [17]: 5.3 h; half-life [18]: 3.5 h; IC50 [19]: 7500 nM; minimal effective dose [20]: 3 mg/kg; AUC(0-inf) [21]: 215 ng·h/mL; AUC(0-inf) [22]: 768 ng·h/mL; IC50 [23]: > 30000 nM; AUC(0-t) [24]: 318 ng·h/mL
COc1ccccc1-c1ccc(NC(=O)NCCCCN2CCCCC2)cc1 | 7800 nM |  | 114 µM (≈ 43.5 µg/mL) | 100% | 140 nM | 1.1 | 7.7 | -2% | 5% | 
O=C(CCCCCN1CCCCC1)Nc1ccc(-c2cccnc2)cc1 |  |  |  |  | 890 nM |  |  |  |  | 
O=C(NCCCCN1CCCCC1)Nc1ccc(-c2ccc(F)cc2)cc1 | 5800 nM |  | 20 µM (≈ 7.39 µg/mL) | 100% |  | 1.7 | 8 | -16% | -13% | 
O=C(NCCCCN1CCCCC1)Nc1ccc(-c2ccccc2F)nc1 | > 30000 nM |  | 196 µM (≈ 72.6 µg/mL) | 100% | 150 nM | 5.6 | > 30 | -10% | -3% | 
O=C(NCCCCN1CCOCC1)Nc1ccc(-c2cccnc2)cc1 |  |  |  |  | 490 nM |  |  |  |  | 
O=C(NCCCCN1CCCCC1)Nc1ccc(-c2ccccn2)nc1 | > 30000 nM | 22% | 171 µM (≈ 60.4 µg/mL) | 100% | 390 nM | 9.88 | > 30 | -3% | 0% | 
O=C(NCCCCN1CCCCC1)Nc1ccc(-c2ccc(F)nc2)cc1 | > 30000 nM |  | 158 µM (≈ 58.5 µg/mL) | 100% | 120 nM | 1.2 | > 30 | -18% | -22% | 
O=C(NCCCCN1CCCCC1)Nc1ccc(-c2ccccc2)nc1 | > 30000 nM | 6% | 193 µM (≈ 68 µg/mL) | 100% | 120 nM | 10.1 | > 30 | -4% | -21% | microsomal CLint [13]: 18 µL/min/mg
O=C(CCCCN1CCCCC1)Nc1ccc(-c2cccnc2)cc1 |  |  |  |  | 350 nM |  |  |  |  | 
COc1ccccc1-c1ccc(NC(=O)NCCCCN2CCCCC2)cn1 | > 30000 nM | 8% | 174 µM (≈ 66.6 µg/mL) | 88% | 230 nM | 3.9 | > 30 | 6% | 8% | 
O=C(NCCCCN1CCCCC1)Nc1ccc(-c2ccccc2F)cc1 | 5700 nM |  | 95 µM (≈ 35.1 µg/mL) | 88% | 130 nM | 1.2 | 8.2 | -1% | -17% | 
O=C(NCCCCN1CCCCC1)Nc1ccc(-c2ccc(F)nc2)nc1 | > 30000 nM | 8% | 205 µM (≈ 76.1 µg/mL) | 100% | 530 nM | > 30 | > 30 | -10% | -19% | 
O=C(NCCCCN1CCCCC1)Nc1ccc(-c2cccnc2)cc1 |  |  |  |  | 120 nM |  |  |  |  | 
